Data set [1] has as its target T1, AURKB (Aurora kinase B) (Homo sapiens, UniProt Q96GD4). Briefly: Inhibition of AURKB in human HEK293T cells assessed as reduction in cell viability at 270 nM measured after 48 hrs in presence of 3 uM MK-5108 relative to control. The data set is classed as cell-based, HEK-293T. In short, it runs like this: (§1)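 HEK293T cells treated 48 h with the compound alone or combined with a second kinase inhibitor at the stated level, then fixed, stained and counted. Cell number expressed as a percentage of untreated wells; n = 4-16.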

A short description of data set [2]: Cytotoxicity against mouse R7T1 cells assessed as reduction in cell viability measured after 48 hrs by Hoechst 33342 staining based analysis. Summed up: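 Mouse R7T1 β-cells cultured in high-glucose DMEM with 10% FBS, doxycycline and pyruvate, plated at 25,000 cells/well. Treated in quadruplicate 6 h later (0.169–10,000 nM) for 48 h. Cells fixed in paraformaldehyde and stained with 4 μM Hoechst 33342; nuclei counted by high-content imaging.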

Data set [3] is described as follows: Half life in human liver microsomes at 1 uM preincubated for 10 mins followed by NADPH addition and measured up to 40 mins by LC-MS/MS analysis. The data set is classed as ADME, Microsome. In short, it runs like this:
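Human or mouse liver microsomes, each run separately, in 100 mM KxPO4 pH 7.4 with 10 mM MgCl2 and 1 μM test compound. Pre-incubated 10 min at 37 °C, then started with 1 mM NADPH. Quenched in acetonitrile stop solution at 0, 10, 20 and 40 min, centrifuged, diluted and analysed by LC-MS/MS.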
For orientation: Liver microsomes are vesicles of endoplasmic reticulum, rich in cytochrome P450 enzymes.

Data set [4] concerns HEK-293T. The data set is described as follows: Cytotoxicity against human HEK293T cells transfected with DYRK1A co-tranfected with Renilla plasmid, pGL3-NFAT and NFATc1 assessed as reduction in luciferase activity by measuring cell number. The data set is classed as cell-based. Particulars: hek-293t; call rule not given here. Summed up: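 HEK293T cells transfected with PEI using DYRK1A, Renilla plasmid, IL-2-based pGL3-NFAT firefly reporter and NFATc1. Next day the same transfected population was split into 96-well plates; 6 h later cells were treated for 48 h (11-point dose curve, n = 4), then lysed. EC50 from firefly/Renilla ratio, 4-parameter agonist fit. CC50 from loss of constitutive Renilla signal, 4-parameter inhibitor fit.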

Data set [5] has as its target T1, AURKB (Aurora kinase B). The data set is described as follows: Inhibition of AURKB in human HEK293T cells assessed as reduction in cell viability at 90 to 270 nM measured after 48 hrs in presence of 40 nM AZD-1152-HQPA relative to control. The data set is classed as cell-based, HEK-293T. In short, it runs like this:
as §1

In data set [6] the target is Aurora kinase B (Homo sapiens, UniProt Q96GD4). The data set is described as follows: Inhibition of AURKB in human HEK293T cells assessed as reduction in cell viability at 30 to 70 nM measured after 48 hrs. The data set is classed as cell-based. Particulars: hek-293t, 0.27 µM, in the assay text read “30 to 270 nM” for “30 to 70 nM”. In short, it runs like this:
as §1

In data set [7] the target is T1, AURKB (Aurora kinase B). Briefly: Inhibition of AURKB in human HEK293T cells assessed as reduction in cell viability at 90 nM measured after 48 hrs in presence of 3 uM MK-5108 relative to control. The data set is classed as cell-based, HEK-293T. Summed up: as §1

T1 sequence (Q96GD4 whole entry): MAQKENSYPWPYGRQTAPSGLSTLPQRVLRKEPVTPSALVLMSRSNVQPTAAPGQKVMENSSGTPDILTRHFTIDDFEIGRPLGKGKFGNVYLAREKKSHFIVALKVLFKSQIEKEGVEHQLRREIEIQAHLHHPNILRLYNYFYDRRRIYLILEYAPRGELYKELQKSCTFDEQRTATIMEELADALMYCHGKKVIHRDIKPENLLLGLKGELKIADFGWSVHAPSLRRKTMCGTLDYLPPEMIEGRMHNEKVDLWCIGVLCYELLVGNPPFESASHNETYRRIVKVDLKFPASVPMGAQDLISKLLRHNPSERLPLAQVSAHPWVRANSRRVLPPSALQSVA
Aurora kinase B, sequence (Q96GD4 whole entry): as above

On to `CCOC(=O)c1cnc2ccc(-c3ccncc3)nc2c1N[C@H]1CC[C@H](CN(C)C)CC1`, for which, in data set [1], the inhibition at 48 h, 0.27 µM came to 34%. The half-maximal cytotoxic concentration (CC50) in data set [2] is 3.86 µM; in data set [4] it was 8.05 µM. For the same molecule, in data set [3], the t1/2 came out at 32 min. In addition, the inhibition at 48 h, up to 0.27 µM in data set [5] came to 67%. Moreover, the “inhibition (INH)” value in data set [6] is recorded as “Not Active”. Moreover, the inhibition at 48 h, 0.09 µM in data set [7] amounted to 36%.

As a reminder, the inhibition is how much of the control response was suppressed. One may read the CC50 as the concentration giving 50% cytotoxicity.
